Screening data (PubChem BioAssay)
PLC-gamma1 inh: PLC-gamma1 (human) inhibition, primary screen; P19174; purified PLC-gamma1, fluorogenic substrate, fluorescence; inhibition, % at 12.2 µM; hit rate 0.84% among 370,000; in the data active means inhibition above about 9.5%
sPLA2-III inh: Inhibits HGIII-sPLA2 liposome hydrolysis, primary screen; Q9NZ20; QFRET BODIPY PC-A2 liposome hydrolysis, fluorescence; inhibition, % at 12.2 µM; hit rate 0.56% among 370,000; AID 743126;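 active means inhibition above mean plus 3 SD of compounds lying within the high and low control bounds, cut at about 19% in these data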;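 further: 0% = median of test compound wells and 100% = no enzyme DMSO wells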
proCasp7 act: counter-screen: procaspase-7 (human) activation | recombinant procaspase-7, Ac-DEVD-pNA absorbance 405 nm; D23A/D198A/D206A triple mutant, cannot self-cleave; scale: DMSO 0, 5 µM enzyme 100 | activation, % at 8.5 µM | hit rate 0.093% among 330,000;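 active means percent activation above the screen-wide mean plus 3 SD, cut at about 25% in these data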
Target sequence (P55210 whole entry D23A/D198A/D206A): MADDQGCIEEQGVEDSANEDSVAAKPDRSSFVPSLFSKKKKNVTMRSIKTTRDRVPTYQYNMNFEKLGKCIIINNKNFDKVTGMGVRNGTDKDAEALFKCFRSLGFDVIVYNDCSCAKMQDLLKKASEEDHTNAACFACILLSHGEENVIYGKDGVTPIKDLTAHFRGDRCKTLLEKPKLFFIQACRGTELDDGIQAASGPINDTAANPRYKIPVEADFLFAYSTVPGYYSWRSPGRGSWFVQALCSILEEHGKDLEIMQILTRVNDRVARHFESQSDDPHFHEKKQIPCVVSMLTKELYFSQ
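Assay system – Uncleavable procaspase-7 mutant enzyme · Quantity – 2 µM procaspase-7 mutant as dispensed · Times – 1 h preincubation, 2 h reaction · Dosing – single nominal 8.5 µM compound dose, 0.8% DMSO final · Buffer or medium – Zinc-free 50 mM HEPES buffer, pH 7.4, with NaCl and Triton X-100 · Detection – Epi-absorbance of released pNA at 405 nm, two timepoints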
proCasp3 act: procaspase-3 (human) activation; P42574; recombinant procaspase-3 D3A, Ac-DEVD-pNA absorbance 405 nm; activation, % at 8.5 µM; hit rate 0.11% among 330,000; AID 463141;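 active means activation above the mean of all tested compounds plus 3 SD, cut at about 21% in these data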;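 further: 0% = DMSO alone and 100% = DMSO wells spiked with extra 5 µM PC-3 D3A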
Target sequence (P42574 whole entry D9A/D28A/D175A): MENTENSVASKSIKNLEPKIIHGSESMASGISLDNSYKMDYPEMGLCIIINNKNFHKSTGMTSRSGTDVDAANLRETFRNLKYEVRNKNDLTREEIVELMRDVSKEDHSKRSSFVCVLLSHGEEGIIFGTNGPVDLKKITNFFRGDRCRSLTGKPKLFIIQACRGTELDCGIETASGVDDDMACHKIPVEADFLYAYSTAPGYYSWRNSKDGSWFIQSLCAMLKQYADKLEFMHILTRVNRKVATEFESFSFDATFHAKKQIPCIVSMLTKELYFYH
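material = Procaspase-3 D3A mutant | probe or stimulus = Ac-DEVD-pNA | compound = single dose, 8.5 µM nominal compound, 0.8% DMSO | timing = 1 h preincubation, 2 h reaction | measured by = 405 nm absorbance of p-nitroaniline, reads at 0 and 120 min | benchmarks = DMSO-only low control, 5 µM PC-3 D3A high control | repeats = singlicate, each compound tested once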
PLC-beta3 inh: inhibitors of human phospholipase C beta3; Purified PLC-beta3, fluorogenic substrate, fluorescence; inhibition, % at 12.2 µM; hit rate 0.18% among 370,000; AID 720704; in the data active means inhibition above about 11%;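 further: 0% = median of compound wells on plate and 100% = full blocker control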
sPLA2 confirm: human GIII-sPLA2 inhibition, confirmation; shares compounds with sPLA2-III inh; recombinant hGIII-sPLA2, BODIPY PC-A2 QFRET fluorescence; inhibition, % at 12.2 µM; hit rate 34% among 2,000; AID 743280;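 active means mean inhibition across triplicates above the hit cutoff set in the earlier primary screen, cut at about 19% in these data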;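 further: 0% = enzyme with DMSO and 100% = DMSO wells lacking enzyme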
535nm interf: optically interferes with 535nm fluorescence in sPLA2 counter-screen. shares compounds with sPLA2-III inh. BODIPY FL product fluorescence interference, QFRET. inhibition, % at 12.2 µM. hit rate 8.5% among 2,000;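 active means average inhibition above the solvent-only control mean plus 3 SD, cut at about 6% in these data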;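 further: 0% = DMSO with substrate plus product and 100% = DMSO with substrate alone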
535nm interf DR: interferes with 535nm fluorescence in dose response counter-screen. shares compounds with sPLA2-III inh. BODIPY FL product fluorescence interference, cell-free. IC50, µM. 240 tested, under 10 active;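 active means IC50 at or below 10 µM; inactive means IC50 above 10 µM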
* = called active by the depositor; i = inactive; . = no result shown. A selection: hits, their analogues and other compounds. The true share with any hit is near 1.6%.

SMILES	PLC-gamma1 inh	sPLA2-III inh	proCasp7 act	proCasp3 act	PLC-beta3 inh	sPLA2 confirm	535nm interf	others
CN1C(=O)c2ccc(NC(=O)CCS(=O)(=O)c3ccccc3)cc2C1=O	-81	-5	3	-1	-139	.	.
OC(COc1ccc(Cl)cc1)CN1CCCCC1 (stereo unspecified)	-2	13	-3	12	0	.	.
Cc1cccc(NC(=S)N2CCN(c3ccc(F)cc3)CC2)c1	1	26*	5	1	-3	11	-5
O=C1NC(=S)N/C1=C\c1cccc([N+](=O)[O-])c1	8	20*	-6	-1	0	-2	-3
Cc1ccc2c(c1)c1c3n2CCNC3CCC1 (stereo unspecified)	-61	27*	10	2	-92	32*	-4	535nm interf DR=>122
CC1CCCCC1NC(=O)CCn1c(=S)[nH]c2ccccc2c1=O (stereo unspecified)	-1	21*	.	.	-1	20*	0
c1ccc(CN(Cc2ccco2)C(c2ccncc2)c2nnnn2C2CCCC2)cc1 (stereo unspecified)	-7	-1	-2	-2	-7	.	.
CNC(=S)NNC(=O)COc1ccc(C)c(C)c1	-1	28*	2	-4	-4	26*	-1
Cc1cc(C)c(S(=O)(=O)n2nc(C)c(Br)c2C)c(C)c1	-1	19*	5	-5	-7	3	-1
O=C(Nc1csnn1)c1csnn1	-1	20*	-11	-10	-8	2	-6
S=c1[nH]nc(-c2ccccn2)n1/N=C/c1cccc2ccccc12	3	21*	1	-9	-2	27*	5
Cc1nnc(NC(=O)c2ccncc2)s1	2	3	3	-5	-1	.	.
CC(=O)Nc1ccc(NC(=O)CSc2nc3ccccc3nc2N2CCCCC2)cc1	1	-3	0	-5	-5	.	.
O=C(OC[C@@H]1CCCN2CCCC[C@H]12)c1cc2ccccc2oc1=O	-12	20*	7	-4	-17	2	-7
COc1ccccc1NC(=S)NNC(=O)c1cc(C)n(C)n1	1	17	-8	-5	1	.	.
CN(CCC#N)C(=O)COC(=O)/C=C/c1cccs1	7	20*	5	5	3	-3	-5
COc1cc(C=c2c3ccccc3n3c2cc(-c2ccccc2)[n+]3C)cc(OC)c1OC	-128	14	.	.	-188	.	.
COc1ccc(S(=O)(=O)N2CCCC2)cc1C(C)C	3	3	5	5	2	.	.
CN(C)CC(C)(C)CN=Cc1c(O)[nH]c2ccccc12	-1	19*	-6	2	-7	15	-2
Cc1cc(C)nc(NC(=O)c2csnn2)c1	-4	3	-5	-6	-3	.	.
O=C(NC(=S)Nc1ccc(N2CCCC2)cc1)c1ccccc1[N+](=O)[O-]	2	23*	10	-1	-4	18	-1
N#CCC[C@@H]1CC[C@]2(CCCN(C(=O)c3cccnc3)C2)O1	1	-1	.	.	4	.	.
CCN(CC(=O)Nc1ccc(NC(C)=O)cc1)C(=O)c1c(C)nn(Cc2ccc(C)cc2)c1Cl	3	13	.	.	-4	.	.
Nc1c(C(=O)Nc2ccccc2F)sc2nc(-c3ccco3)ccc12	i	19*	-20	-15	i	10	-5
O=C(NCc1ccncc1)[C@@H]1CCCN1C(=O)[C@H]1CCCN1	1	2	.	.	2	.	.
SMILES	PLC-gamma1 inh	sPLA2-III inh	proCasp7 act	proCasp3 act	PLC-beta3 inh	sPLA2 confirm	535nm interf	others
CSc1nnc(-c2cccn(Cc3ccccc3)c2=O)o1	-230	1	9	9	-273	.	.
O=C(COC(=O)c1ccccc1[N+](=O)[O-])NC(=O)c1ccccc1	1	21*	7	-6	1	0	-6
Cc1ccc(NC(=O)NNC(=O)c2cc3ccccc3cc2O)cc1	-90	27*	-2	3	-133	15	-4
C=CCS/C(N)=N\N=C\c1cc(Br)cc([N+](=O)[O-])c1O	-2	38*	7	1	-14	30*	-2	535nm interf DR=>122
Cc1occc1C(=O)NNC(=S)Nc1ccccc1C(F)(F)F	-2	21*	-6	-15	-1	27*	-4
CCC(C)[C@H](NC(=O)N1CCCCC1)C(=O)OC (stereo partly specified)	-2	23*	-4	-9	-6	0	-4
Cc1ccccc1N1CCN(C2CCCN(C(=O)CCN3CCCO3)C2)CC1 (stereo unspecified)	3	3	9	6	-4	.	.
CN1CCN(CC(O)COc2ccc(C(=O)O)cc2)CC1 (stereo unspecified)	0	19*	2	5	3	6	-6
N#CC1(Nc2ccccc2)C(=O)Nc2ccccc21 (stereo unspecified)	1	-3	6	4	3	.	.
CCc1cc(C(=O)c2ccc(Br)cc2)c(NC(=O)CN(CC)CC)s1	-3	0	7	6	-4	.	.
CCOC(=O)c1sc(NC(=S)NC(=O)C2CC2)cc1C	0	21*	-10	-8	0	7	-3
Cc1ccc(C)c(NC(=O)C2CCCN2C(=O)NC2CCCCC2)c1 (stereo unspecified)	0	2	4	0	3	.	.
Cc1cc(C)nc(SCc2cc(=O)c(OC(=O)c3ccc(Cl)c([N+](=O)[O-])c3)co2)n1	2	22*	0	0	-2	-17	-11
Cc1cccc(OCCNc2cc(N3CCOCC3)ccc2[N+](=O)[O-])c1	2	19*	-2	0	1	-2	-16
O=C(NCCNC(=O)C(F)(F)F)c1ccncc1	3	4	4	-4	3	.	.
Cc1cc(C)cc(NC(=S)N2CCN(c3ccc(F)cc3)CC2)c1	7	11	2	-1	10	.	.
CCC(C)(C)C1CCC2(CC1)NC(=O)N(CC(=O)N1CCN(c3ccccc3OC)CC1)C2=O (stereo unspecified)	2	-3	.	.	0	.	.
O=C(NCc1cccnc1)c1ccccc1[N+](=O)[O-]	-2	25*	0	7	8	-2	-3
COc1ccc(-c2cccc(NS(=O)(=O)c3cccc([N+](=O)[O-])c3)c2)nn1	-2	-17	4	8	-2	.	.
COC(=O)c1ccc(COC(=O)C(NC(=O)Cc2ccccc2)C(C)C)cc1 (stereo unspecified)	-1	1	.	.	-8	.	.
O=C(NNc1nc(-c2ccccc2)cs1)c1cccs1	0	33*	0	-5	-13	49*	11*
